Measured values as given in PMC3217903 (Biochemistry, 2011).

Columns and labels:
[1] = Stopped-flow association and dissociation kinetics, PM; type: binding
Procedure, shortened: (§1)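 Stopped-flow FRET in binding buffer plus 10 mM DTT, 25°C, on plasma-membrane-mimic vesicles. Association: 0.5 μM PH domain mixed with vesicles (300 μM total lipid, 3 μM accessible PIP); kon from the dominant fast phase of a double-exponential fit. Dissociation: preformed complex mixed with excess IP6 (PI(3,4,5)P3: 10 mM wild type, 20 mM mutants; PI(4,5)P2: 8 mM). KD = koff/kon; ≥3 runs averaged.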

[2] = Competitive displacement assay; type: binding; conditions: ratio of equilibrium KD values
Procedure, shortened: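 Human GRP1 PH (residues 255–392) or mouse PLCδ1 PH (12–142) GST fusions, made in E. coli BL21. Sonicated vesicles mimic the plasma membrane (PE/PC/PS/PI/SM/CH/dPE/PIPn, 27.5/10.5/21/4.5/4.5/25/5/2 mol%). Sample: 0.5 μM protein, 300 μM total lipid, 3 μM accessible PI(4,5)P2 or PI(3,4,5)P3, pH 7.4 HEPES/KCl buffer plus 10 mM DTT, 25°C. IP6 titrated while FRET decrease is monitored. Protein-free control subtracted. KD(PIPn) calculated from fitted KI(IP6)app and KD(IP6).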

[3] = IP6 binding to free PH domain, intrinsic tryptophan fluorescence titration; conditions: read-out: KD(IP6); free PH domain 0.5 μM, 25°C, binding buffer plus 10 mM DTT
Procedure, shortened: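 GST-fused PH domain (0.5 μM) titrated with IP6. Intrinsic Trp excitation 284 nm; emission 322 nm (GRP1) or 340 nm (PLCδ1). A parallel control with sodium phosphate at six times the IP6 concentration is subtracted after dilution correction. KD from nonlinear least-squares hyperbolic fit. Triplicate titrations, mean ±1 SD; reported constants average ≥3 independent fits.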

NIH 3T3 cells = test: Live cell imaging of plasma membrane targeting of citrine-coupled PH domains; type: cell-based; conditions: serum-starved NIH 3T3 cells
Procedure, shortened: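 NIH 3T3 fibroblasts grown in DMEM with 10% FBS and transfected with Lipofectamine 2000 (4 μg DNA) with N-terminal citrine–PH fusions. Replated 24–48 h post-transfection, then serum-starved 6 h in DMEM with 0.2% BSA at 37°C. Imaged live by wide-field fluorescence microscopy in HEPES-buffered HBSS, pH 7.4, with 0.01% BSA.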

[4] = Stopped-flow association and dissociation kinetics, PM; type: binding; remark: listed apart in the source
Procedure, shortened: as §1

B1: WT: native PH domain of human GRP1 (residues 255–392), GST-fusion purified; citrine fusion in cells (protein, UniProt O43739 255-392, looked up, fragment)
chain: GNDLTHTFFNPDREGWLLKLGGGRVKTWKRRWFILTDNCLYYFEYTTDKEPRGIIPLENLSIREVEDPRKPNCFELYNPSHKGQVIKACKTEADGRVVEGNHVVYRISAPSPEEKEEWMKSIKASISRDPFYDMLATR
modifications: PH domain GST or citrine fusion
[1]; PM(+)PI(3,4,5)P3, 25°C
  kon: 14 ± 1 ×10^6 M^−1 s^−1
[1]; PM(+)PI(3,4,5)P3, excess IP6, 25°C
  koff: 0.79 ± 0.01 s⁻¹
[1]; read-out: KD (koff/kon), PM(+)PI(3,4,5)P3, calculated from kinetic constants
  Kd: 55 ± 1 nM
[2]
  weaker binding of membrane-bound PI(4,5)P2 than PI(3,4,5)P3: over 200 fold
[3]
  Kd: 20000 ± 3000 nM

B2: PLCδ1: PH domain of mouse PLCδ1 (residues 12–142), PI(4,5)P2-specific control (protein, UniProt Q8R3B1 12-142, looked up, fragment)
chain: GLQDDPDLQALLKGSQLLKVKSSSWRRERFYKLQEDCKTIWQESRKVMRSPESQLFSIEDIQEVRMGHRTEGLEKFARDIPEDRCFSIVFKDQRNTLDLIAPSPADVQHWVQGLRKIIDRSGSMDQRQKLQ
modifications: PH domain
NIH 3T3 cells; 20 μM ionomycin, 2 mM extracellular Ca2+, three minute
  relocation from plasma membrane to cytoplasm on PI(4,5)P2 hydrolysis: fully relocates
NIH 3T3 cells; citrine fusion
  cellular distribution in resting cells: targeted to plasma membrane
[4]; PM(+)PI(4,5)P2, 25°C
  kon: 180 ± 10 ×10^6 M^−1 s^−1
[4]; PM(+)PI(4,5)P2, excess IP6, 25°C
  koff: 15 ± 1 s⁻¹
[4]; read-out: KD (koff/kon), PM(+)PI(4,5)P2, calculated from kinetic constants
  Kd: 81 ± 5 nM
[3]
  Kd: 4000 ± 1000 nM
